Data set [1] is described as follows: Neurotoxicity in Sprague-Dawley rat at 300 mg/kg, ip measured after 2 hrs by rotarod test. It is filed as toxicity, organism-based. As to conditions: in vivo. The method, boiled down:
(§1)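 Rat neurotoxicity after i.p. or p.o. dosing was scored as animals impaired / animals tested at each time point. For p.o. dosing, TD50 was obtained by probit analysis.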
(Falling from the rotarod earlier than controls is read as motor impairment.)

Data set [2] in a line: Neurotoxicity in Sprague-Dawley rat at 30 mg/kg, ip measured after 2 hrs by rotarod test. As to conditions: in vivo. Type of data set: toxicity, organism-based. The method, boiled down: as §1
The subject of data set [3] is Mus musculus. Description: Anticonvulsant activity in ip dosed CF-1 mouse model of maximal electroshock-induced seizure assessed as suppression of tonic hind limb extension. Type of data set: functional. The conditions noted are these: CF-1, ip. For orientation: The maximal electroshock test induces tonic seizures with an electrical stimulus.
Data set [4] deals with Mus musculus. Put plainly: Anticonvulsant activity in CF-1 mouse model of maximal electroshock-induced seizure assessed as suppression of tonic hind limb extension at 110 mg/kg, ip measured at 0.25 hrs post dose. Type of data set: functional, organism-based. The method, boiled down: (§2)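 Mice dosed i.p. and given maximal electroshock at 50 mA. Read-out is protection, reported as number protected / number tested at 0.25, 0.5, 1 and 4 h after dosing.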

For data set [5], the system named is Mus musculus. Put plainly: Anticonvulsant activity in CF-1 mouse model of maximal electroshock-induced seizure assessed as suppression of tonic hind limb extension at 110 mg/kg, ip measured at 0.5 hrs post dose. Type of data set: functional, organism-based. In outline: as §2
Data set [6] deals with Mus musculus. Description: Anticonvulsant activity in CF-1 mouse model of maximal electroshock-induced seizure assessed as suppression of tonic hind limb extension at 110 mg/kg, ip measured at 1 hr post dose. It is filed as functional, organism-based. The method, boiled down:
as §2

Data set [7] is described as follows: Neurotoxicity in CF-1 mouse at 220 mg/kg, ip measured after 0.25 hrs by rotarod test. As to conditions: in vivo. It is filed as toxicity, organism-based. In outline:
(§3)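 Mice dosed i.p. were placed on a 1 in. knurled rod turning at 6 rpm. Toxicity was scored as failure to keep balance for at least 1 min, i.e. falling off three or more times. Results are reported as animals showing toxicity / animals tested at each time point.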

Data set [8] in a line: Neurotoxicity in CF-1 mouse at 220 mg/kg, ip measured after 4 hrs by rotarod test. As to conditions: in vivo. Type of data set: toxicity, organism-based. The method, boiled down:
as §3

Data set [9] is described as follows: Protection index, ratio of TD50 for neurotoxicity in ip dosed CF-1 mouse to ED50 for anticonvulsant activity in CF-1 mouse model of maximal electroshock-induced seizure. Type of data set: toxicity, organism-based. As to conditions: in vivo, read-out: Ratio TD50/ED50.
Data set [10] deals with Rattus norvegicus. Description: Anticonvulsant activity in po dosed Sprague-Dawley rat model of maximal electroshock-induced seizure assessed as suppression of tonic hind limb extension. Type of data set: functional. The method, boiled down:
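Rats dosed p.o. and tested by MES at 150 mA. ED50 derived by probit analysis from quantitative dose groups, run at the time of peak effect (hours).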

Data set [11] is described as follows: Neurotoxicity in po dosed Sprague-Dawley rat by rotarod test. Type of data set: toxicity, organism-based. As to conditions: in vivo. The method, boiled down:
as §1

Data set [12] is described as follows: Protection index, ratio of TD50 for neurotoxicity in po dosed Sprague-Dawley rat to ED50 for anticonvulsant activity in Sprague-Dawley rat model of maximal electroshock-induced seizure. Type of data set: toxicity, organism-based. The conditions noted are these: in vivo, read-out: Ratio TD50/ED50. In outline: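 The rat p.o. protective index is TD50 (rotarod) / ED50 (MES, 150 mA). Both values were calculated by probit analysis.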

A short description of data set [13]: Neurotoxicity in Sprague-Dawley rat at 300 mg/kg, ip measured after 0.25 hrs by rotarod test. It is filed as toxicity, organism-based. The conditions noted are these: in vivo. The method, boiled down:
as §1

Data set [14] is described as follows: Neurotoxicity in Sprague-Dawley rat at 30 mg/kg, ip measured after 0.5 hrs by rotarod test. It is filed as toxicity, organism-based. As to conditions: in vivo. In outline:
as §1

Data set [15] is described as follows: Neurotoxicity in Sprague-Dawley rat at 300 mg/kg, ip measured after 0.5 hrs by rotarod test. It is filed as toxicity, organism-based. As to conditions: in vivo. The method, boiled down: as §1
A short description of data set [16]: Neurotoxicity in Sprague-Dawley rat at 30 mg/kg, ip measured after 1 hr by rotarod test. It is filed as toxicity, organism-based. As to conditions: in vivo. In outline: as §1
Data set [17] can be described thus: Neurotoxicity in Sprague-Dawley rat at 300 mg/kg, ip measured after 1 hr by rotarod test. The conditions noted are these: in vivo. It is filed as toxicity, organism-based. The method, boiled down:
as §1

A short description of data set [18]: Neurotoxicity in Sprague-Dawley rat at 30 mg/kg, ip measured after 4 hrs by rotarod test. Type of data set: toxicity, organism-based. The conditions noted are these: in vivo. The method, boiled down: as §1
A short description of data set [19]: Neurotoxicity in Sprague-Dawley rat at 300 mg/kg, ip measured after 4 hrs by rotarod test. Type of data set: toxicity, organism-based. As to conditions: in vivo. The method, boiled down: as §1
Data set [20] is described as follows: Neurotoxicity in Sprague-Dawley rat assessed as abnormal behavior at 100 mg/kg, ip administered as single dose measured after 0.25 hrs by rotarod test. Type of data set: toxicity, organism-based. As to conditions: in vivo. The method, boiled down: as §1
In data set [21] the test system is Rattus norvegicus. Put plainly: Anticonvulsant activity in hippocampal kindling Sprague-Dawley rat model assessed as after discharge time at 50 mg/kg, ip administered as single dose measured after 15 mins. It is filed as functional. In outline: (§4)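 Rats implanted with a hippocampal electrode and kindled with suprathreshold trains (200 µA, 10 s, 50 Hz) every 30 min for 6 h on alternate days until fully kindled. One week later they received a single i.p. dose. Seizure score (Racine scale) and afterdischarge duration were recorded at 0–135 min and compared with the control stimulus given 15 min before dosing; each animal served as its own control. Values are mean ± SEM.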

In data set [22] the test system is Rattus norvegicus. Description: Anticonvulsant activity in hippocampal kindling Sprague-Dawley rat model assessed as after discharge time at 50 mg/kg, ip administered as single dose measured after 75 mins. Type of data set: functional. In outline: as §4
Data set [23] concerns Rattus norvegicus. Description: Anticonvulsant activity in hippocampal kindling Sprague-Dawley rat model assessed as after discharge time at 100 mg/kg, ip administered as single dose measured after 15 mins. Type of data set: functional. The method, boiled down:
as §4

Data set [24] has as its system Rattus norvegicus. Description: Anticonvulsant activity in hippocampal kindling Sprague-Dawley rat model assessed as after discharge time at 100 mg/kg, ip administered as single dose measured after 45 mins. Type of data set: functional. In outline: as §4
Data set [25] has as its system Rattus norvegicus. Put plainly: Anticonvulsant activity in hippocampal kindling Sprague-Dawley rat model assessed as after discharge time at 100 mg/kg, ip administered as single dose measured after 135 mins. Type of data set: functional. In outline:
as §4

Data set [26] can be described thus: Neurotoxicity in Sprague-Dawley rat at 50 mg/kg, ip administered as single dose measured after 0.25 hrs by rotarod test. It is filed as toxicity, organism-based. As to conditions: in vivo. In outline:
as §1

The test system of data set [27] is Astrocyte. Put plainly: Cytotoxicity against human astrocytes at 10 to 200 uM after 24 hrs by MTT assay. It is filed as cell-based. The method, boiled down: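 Human astrocytes derived from iPSCs via neural stem cells (7 days neural induction, then 17 days in astrocyte growth medium; GFAP-confirmed). Cells seeded at 1×10^4 per well in 1% FBS medium the day before, then exposed to 10–200 µM for 24 h with vehicle controls. MTT added for 4 h at 37 °C, formazan dissolved, OD read at 570 nm.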
A general note: Tetrazolium dyes change colour on reduction, which living cells bring about.

The test system of data set [28] is Astrocyte. Description: Cytotoxicity against mouse astrocytes at 10 to 200 uM after 24 hrs by neutral red staining based microscopic analysis. It is filed as cell-based. The method, boiled down:
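Mouse astrocyte line seeded at 1×10^4 per well, treated 24 h later with 10–200 µM for 24 h. Medium then replaced with neutral red (4 µg ml⁻¹) in EMEM with 5% FBS for 3 h. Cells washed, dye extracted in ethanol/water/acetic acid, A540 read. Cytotoxicity (%) = (1 − sample A540/control A540) × 100.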

Data set [29] has as its system Astrocyte. Description: Cytotoxicity against mouse astrocytes assessed as effect on cell proliferation at 10 to 200 uM after 72 hrs by crystal violet staining based spectrophotometric method. The method, boiled down: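 Proliferation in mouse astrocyte line: 1×10^4 cells per well, exposed 24 h after seeding to 10–200 µM for 72 h. Fixed in 3.7% formaldehyde, stained 10 min with 0.01% crystal violet, dye eluted with methanolic citric acid/sodium citrate, OD at 540 nm.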

Data set [30] deals with Rattus norvegicus. Description: Anticonvulsant activity in Sprague-Dawley rat model of maximal electroshock-induced seizure assessed as suppression of tonic hind limb extension at 30 mg/kg, po measured at 4 hrs post dose. It is filed as functional, organism-based. The method, boiled down: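 Rats given 30 mg/kg p.o. and tested by maximal electroshock at 150 mA. Scored as number protected / number tested (4 per group) at 0.25, 0.5, 1, 2 and 4 h after dosing.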

Each structure is given as a SMILES string. Activity calls are given as the source filed them.

One may read the ED50 as the midpoint of the dose-response relation. By TD50 is commonly meant the 50% point of the dose-response relation for the toxic effect studied. A low value points to harm at a small dose. Regarding `Cc1cccc(C)c1OCC(=O)N[C@H](C)CO`, the Activity entry in data set [1] is given as “Toxic”; in data set [2], “Non-Toxic”; in data set [7] it was “Toxic”; in data set [8] it was “Non-Toxic”; in data set [13], “Toxic”; in data set [14], “Non-Toxic”. For the same compound, the Activity result is recorded as “Toxic” in data set [15]; “Non-Toxic” in data set [16]; “Toxic” in [17]; “Non-Toxic” in [18]; “Toxic” in data set [19]; “Toxic” in data set [20]. The Activity entry (in data set [26]; in the data set with Astrocyte [27]; in the data set on Astrocyte [28]; in the data set with Astrocyte [29]) was “Non-Toxic” in each case. Also, the 50% effective dose (ED50) was found to be 97.9 mg/kg in the data set with Mus musculus [3] and 12 mg/kg with Rattus norvegicus [10]. Moreover, the result in the data set on Mus musculus [4] was Active. Moreover, the outcome with Mus musculus [5] and in the data set with Mus musculus [6] was inactive. In addition, the values for the selectivity ratio in data set [9] and in data set [12] were 1.43 and more than 41.6, respectively. Also, the TD50 in [11] is more than 500 mg/kg. Besides, the Time with Rattus norvegicus [21] is recorded as 71 s; in the data set with Rattus norvegicus [22] it was 75 s; with Rattus norvegicus [23], 48 s; in the data set with Rattus norvegicus [24], 86 s; with Rattus norvegicus [25], 76 s.
For the compound `CCC(O)CNC(=O)COc1c(C)cccc1C` (stereo not given), in the data set with Rattus norvegicus [30], the result was inactive.
